Measurements gathered from unrelated publications.
Compare with care: the assays were run in different laboratories. pIC50: −log10 of the molar value.
Cell line: HCT-116
Effect on: cell growth or viability

| Structure (SMILES) | assay | conditions | endpoint | result |
| --- | --- | --- | --- | --- |
| COc1ccc(NC(=O)c2c(Nc3ccccc3)sc(C#N)c2NC(=O)CNc2ccc(OC)c(OC)c2)cc1 | SRB | 10 µM, 48 h | viability | 53.6% |
| COc1ccc(C(=O)/C=C/c2cc3c(cc2Br)OCO3)cc1S(N)(=O)=O | SRB | 10 µM | inhibition | 198% |
| CCN(CC)CCOc1cc2cc3c(cc2c2nc(OC)c4cc(OC)c(OC)cc4c12)OCO3 | MTT | 72 h | GI50 | ≥ 100 µM |
| COc1ccc(NC(=O)c2c(Nc3ccccc3)sc(C#N)c2NC(=O)CNc2ccc(O)cc2)cc1 | SRB | 10 nM, 48 h | viability | 93.1% |
| CNS(=O)(=O)Nc1nccc(Cc2c(C)c3ccc(Oc4ncccn4)cc3oc2=O)c1F | CCK-8 |  | GI50 | 3.23 µM |
| COc1ccccc1/C=C/C(=O)c1ccc(OC)c(S(N)(=O)=O)c1 | SRB | 10 µM | inhibition | 95% |
| COc1ccc2cc(/C=N/n3c(C)nc4ccc(Br)cc4c3=O)ccc2c1 | LDH | 200 µg/mL, 24 h | viability | 57% |
| COc1ccc(C(=O)/C=C/c2cccc3ccccc23)cc1S(N)(=O)=O | SRB | 10 µM | inhibition | 192% |
| COc1ccc(NCC(=O)Nc2c(C#N)sc(Nc3ccccc3)c2C(=O)Nc2ccc(OC)cc2)cc1 | SRB | 1 µM, 48 h | viability | 70.2% |
| COc1ccc(C(=O)/C=C/c2cccc(Cl)c2)cc1S(N)(=O)=O | SRB | 48 h | GI50 | 1.2 µM |
| COc1ccc(NC(=O)c2c(Nc3ccccc3)sc(C#N)c2NC(=O)CNc2ccc(Cl)cc2)cc1 | SRB | 10 µM, 48 h | viability | 48.6% |
| Cc1nc2ccc(Br)cc2c(=O)n1/N=C/c1ccc(C(=O)O)cc1 | LDH | 200 µg/mL, 24 h | viability | 53.5% |
| COc1ccc(C(=O)/C=C/c2ccccc2Br)cc1S(N)(=O)=O | SRB | 48 h | GI50 | 1.5 µM |
| CCN(CC)CCCOc1cc2cc3c(cc2c2nc(OC)c4cc(OC)c(OC)cc4c12)OCO3 | MTT | 72 h | GI50 | 13 µM |
| COc1cc(CNC(=O)C[C@H](C)CCC=C(C)C)ccc1OCc1cn(-c2ccc(Cl)cc2)nn1 | SRB | 10 µM | inhibition | 41% |
| COc1ccc(NC(=O)c2c(Nc3ccccc3)sc(C(=O)NN=Cc3ccc(OC)c(O)c3)c2NC(C)=O)cc1 | SRB | 10 nM, 48 h | viability | 83.7% |
| COc1cc(NCC(=O)Nn2c(C)nc3ccc(Cl)cc3c2=O)cc(OC)c1OC | LDH | 200 µg/mL, 24 h | viability | 54.5% |
| COc1cc2c(OC)nc3c4cc5c(cc4cc(OCCCN4CCCC4)c3c2cc1OC)OCO5 | MTT | 72 h | GI50 | 2.4 µM |
| COc1ccc(C(=O)/C=C/c2ccc3c(c2)OCCO3)cc1S(N)(=O)=O | SRB | 10 µM | inhibition | 57% |
| S=C([S][Au-][P+](CCCCCC[P+]([Au-][S]C(=S)n1cccn1)(c1ccccc1)c1ccccc1)(c1ccccc1)c1ccccc1)n1cccn1 |  |  | GI50 | 0.42 µM |
| COc1ccc(C(=O)/C=C/c2ccc3ccccc3c2)cc1S(N)(=O)=O | SRB | 10 µM | inhibition | 198% |
| COc1ccc(NC(=O)c2c(Nc3ccccc3)sc(C(=O)NN=Cc3cc(OC)c(OC)c(OC)c3)c2NC(C)=O)cc1 | SRB | 100 µM, 48 h | viability | 43.2% |
| COc1cc2c(OC)nc3c4cc5c(cc4cc(OCCN4CCCC4)c3c2cc1OC)OCO5 | MTT | 72 h | GI50 | 64 µM |
| COc1ccc(NC(=O)c2c(Nc3ccccc3)sc(C(=O)NN=Cc3ccc(Cl)cc3)c2NC(C)=O)cc1 | SRB | 10 nM, 48 h | viability | 95.1% |
| COc1cc([C@@H]2c3cc4c(cc3[C@@H](O[C@@H]3O[C@@H]5CO[C@@H](C)O[C@H]5[C@H](O)[C@H]3O)[C@H]3COC(=O)[C@H]23)OCO4)cc(OC)c1O | MTS | 72 h | pIC50 | 4.74 |
| COc1ccc(C(=O)/C=C/c2ccc(Cl)c(Cl)c2)cc1S(N)(=O)=O | SRB | 48 h | GI50 | 1.2 µM |
| COc1ccc(NC(=O)c2c(Nc3ccccc3)sc(C#N)c2NC(=O)CNc2ccc([N+](=O)[O-])cc2)cc1 | SRB | 0.1 µM, 48 h | viability | 83.9% |
| COc1cc2c(OC)nc3c4cc5c(cc4cc(O)c3c2cc1OC)OCO5 | MTT | 72 h | GI50 | 5.7 µM |
